The text below walks through data of article PMC11831733 (RSC Advances, 2025).

For one data set, the system named is C. acutatum (BCC 58146). The data set can be described thus: microbe, parasite or virus in culture. Type of data set: cell-based. The settings on record: Colletotrichum acutatum, read-out: Anti-phytopathogenic fungal (MIC, μM) C. acutatum.
Data set [1] deals with A. brassicicola (BCC 42724). The data set can be described thus: microbe, parasite or virus in culture. Type of data set: cell-based. As to conditions: Alternaria brassicicola, read-out: Anti-phytopathogenic fungal (MIC, μM) A. brassicicola.
Data set [2] can be described thus: Cytotoxicity, resazurin microplate assay. Type of data set: cell-based. The settings on record: human, NCI-H187 cells (human small-cell lung cancer, ATCC CRL-5804). In outline: (§1)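 Test compound and cell suspension were combined in triplicate wells and kept at 37 °C in humidified 5% CO2 for 3 d (MCF-7) or 5 d (NCI-H187). A 62.6 μg mL−1 resazurin solution was then added, followed by 4 h at 37 °C. Fluorescence was read bottom-mode at excitation 530 nm and emission 590 nm, and the blank was subtracted.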
For orientation: Resazurin is reduced to fluorescent resorufin, in cell work by metabolically active cells.

Data set [3] in a line: Cytotoxicity, resazurin microplate assay. Type of data set: cell-based. As to conditions: human, MCF-7 cells (human breast cancer, ATCC HTC-22). In a few lines:
as §1

A short description of the next data set: in vitro. Type of data set: cell-based, African green monkey. As to conditions: African green monkey, Cytotoxicity (IC50, μM) Vero.
Data set [4] deals with Vero cells (African green monkey kidney fibroblast). The data set can be described thus: in vitro. As to conditions: read-out: Cytotoxicity (IC50, μM) Vero. Type of data set: cell-based.
Data set [5] relates to all cell lines tested (Plasmodium falciparum, mammalian, and fungal). The data set can be described thus: Antiproliferative activity over all cell lines tested. Type of data set: cell-based. The settings on record: P. falciparum, mammalian and fungal cells.

In brackets after ≈: the same amount, converted by molar mass.

With `C[C@@H]1[C@H](O)[C@@H](C)/C=C/C=C/C=C/C=C/C=C/C=C/C=C/[C@H](O[C@@H]2O[C@H](C)[C@@H](O)[C@H](N)[C@@H]2O)C[C@@H]2O[C@](O)(C[C@@H](O)C[C@@H](O)[C@H](O)CC[C@@H](O)C[C@@H](O)CC(=O)O[C@H]1C)C[C@H](O)[C@H]2C(=O)O` [Amphotericin B, reference compound], the MIC in the data set with C. acutatum (BCC 58146) turned out to be 3.4 µM (≈ 3.14 µg/mL); in data set [1], 1.7 µM (≈ 1.57 µg/mL).

Usually IC50 stands for the concentration that gives 50% inhibition. Compound `COc1cc(O)c2c(=O)c3c(O)cc(C)cc3oc2c1O` [Compound 1, 1,5,8-trihydroxy-6-methoxy-3-methylxanthone] showed a half-inhibitory concentration (IC50) at 5 d in data set [2] of 19 µM. Further, in data set [3], the IC50 at 3 d is more than 174 µM. Also, it took 58.9 µM to reach half-maximal inhibition in the data set “in vitro” (IC50 at 4 d). Besides, the IC50 in data set [4] is 58.9 µM. For the same compound, the MIC (in the data set with C. acutatum (BCC 58146); in data set [1]) was more than 174 µM each time. Besides, the “antiproliferative activity profile (in words)” value in data set [5] is reported as “active only against mammalian cell lines”.

As for `COc1cc(O)c2c(=O)c3c(O)cc(C)cc3oc2c1OC` [Compound 2, 1,8-dihydroxy-5,6-dimethoxy-3-methylxanthone], in data set [2], the IC50 at 5 d is more than 165 µM. In addition, the IC50 at 3 d in data set [3] is more than 165 µM. In the data set “in vitro”, the concentration for half-maximal inhibition (IC50) at 4 d is more than 165 µM. Also, the MIC (with C. acutatum (BCC 58146); in data set [1]) was more than 165 µM in each case.

Turning to `COc1cc2oc3cc(C)cc(O)c3c(=O)c2c(C)c1O` [Compound 3, 1,7-dihydroxy-6-methoxy-3,8-dimethylxanthone], in data set [2], the IC50 at 5 d was more than 175 µM. For the same compound, the IC50 at 3 d in data set [3] was more than 175 µM. Moreover, the IC50 at 4 d in “in vitro” was more than 175 µM. The MIC (in the data set with C. acutatum (BCC 58146); in data set [1]) was more than 175 µM each time.

On to `CCC(=O)c1cc(OC)cc2oc3cc(C)cc(O)c3c(=O)c12` [Compound 4, 1-hydroxy-6-methoxy-3-methyl-8-propionylxanthone], for which, in data set [2], the concentration for half-maximal inhibition (IC50) at 5 d was more than 160 µM. Further, in data set [3], the IC50 at 3 d came to 42.5 µM. For the same compound, the IC50 at 4 d in the data set “in vitro” was more than 160 µM. In addition, the MIC (in the data set on C. acutatum (BCC 58146); in data set [1]) was more than 160 µM in each case. For the same compound, in data set [5], the “antiproliferative activity profile (in words)” value is “active only against mammalian cell lines”.

Compound `O=C(O)CCC(=O)OCCc1ccccc1` [Compound 7, 4-oxo-4-phenethoxybutanoic acid] gave an IC50 at 5 d in data set [2] of more than 225 µM. The compound also showed an IC50 at 3 d in data set [3] of more than 225 µM. This compound returned a half-inhibitory concentration (IC50) at 4 d in “in vitro” of more than 225 µM. Moreover, the MIC (in the data set on C. acutatum (BCC 58146); in data set [1]) was more than 225 µM each time.

For the compound `COc1cccc2c1C(=O)c1c(O)c3c(c(O)c1C2=O)C[C@@](O)(C(=O)CO)C[C@@H]3O[C@H]1C[C@H](N)[C@H](O)[C@H](C)O1` [Doxorubicin, reference compound], it took 0.2 µM to reach half-maximal inhibition in data set [2] (IC50 at 5 d). The compound also registered an IC50 at 3 d in data set [3] of 11.9 µM.
